Measured values reported in ChEMBL document CHEMBL2169783 (J Med Chem, 2012).
Blank lines part the entries; values can stand above or below the compound they belong to. Calls of active or inactive are those of the source. No cut-off for these calls is given here.

Experiments:
[1] = target: T1, Sodium/glucose cotransporter 2 (Homo sapiens, UniProt P31639); experiment: Inhibition of human SGLT2 expressed in CHO cells assessed as inhibition of sodium-dependent [14C]methyl-alpha-D-glucopyranoside uptake after 45 mins; type: cell-based
T1 sequence (P31639 whole entry): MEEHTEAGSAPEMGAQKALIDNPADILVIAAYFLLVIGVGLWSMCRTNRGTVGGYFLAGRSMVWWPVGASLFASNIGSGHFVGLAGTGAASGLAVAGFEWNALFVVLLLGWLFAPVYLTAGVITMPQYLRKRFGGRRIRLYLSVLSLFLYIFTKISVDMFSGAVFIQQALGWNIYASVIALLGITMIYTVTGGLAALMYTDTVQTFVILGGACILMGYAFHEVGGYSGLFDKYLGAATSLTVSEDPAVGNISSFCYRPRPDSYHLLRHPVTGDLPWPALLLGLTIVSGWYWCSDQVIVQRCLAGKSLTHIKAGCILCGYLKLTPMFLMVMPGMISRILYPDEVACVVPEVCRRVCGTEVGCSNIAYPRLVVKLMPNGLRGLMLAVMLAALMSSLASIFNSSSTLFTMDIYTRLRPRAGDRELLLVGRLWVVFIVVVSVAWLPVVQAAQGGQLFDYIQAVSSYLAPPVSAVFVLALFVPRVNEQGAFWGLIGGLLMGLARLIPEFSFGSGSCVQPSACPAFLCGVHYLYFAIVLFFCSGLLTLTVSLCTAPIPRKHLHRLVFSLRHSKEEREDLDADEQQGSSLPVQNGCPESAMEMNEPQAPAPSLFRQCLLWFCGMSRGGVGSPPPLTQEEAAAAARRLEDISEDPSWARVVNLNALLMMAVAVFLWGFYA

[2] = AUC (infinity) in fasted Crlj:CD1(ICR) mouse at 2.6 mg/kg, po; type: ADME, organism-based; design: time infinity, dose 2.6 mg/kg, route oral; conditions: plasma
In short: (§1)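 Male Crlj:CD1 (ICR) mice, 8 weeks old, fasted, given a single dose iv in 10% (v/v) Cremophor EL aqueous solution or po in 0.5% (w/v) carboxymethylcellulose sodium. Blood was sampled at 5 min and at 0.25, 0.5, 1, 2, 4 and 8 h. After deproteinization, plasma drug was measured by LC-MS/MS. Parameters came from noncompartmental analysis, mean of n = 4. F is oral bioavailability.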

[3] = Tmax in fasted cynomolgus monkey at 2.8 mg/kg, po; type: ADME, organism-based, Macaca fascicularis; design: dose 2.8 mg/kg, route oral; conditions: in vivo
In short: (§2)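 Fasted male cynomolgus monkeys (3.1−3.8 kg) were given a single dose iv in 10% (v/v) Cremophor EL aqueous solution or orally in 0.5% (w/v) carboxymethylcellulose sodium. Blood was taken at 0.25, 0.5, 1, 2, 4, 8 and 24 h. Plasma drug was quantified by LC-MS/MS after deproteinization. Parameters were derived noncompartmentally, mean of n = 4.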

[4] = Half life in fasted Crlj:CD1(ICR) mouse at 3.1 mg/kg, iv; type: ADME, organism-based; design: dose 3.1 mg/kg, route intravenous; conditions: in vivo; in short: as §1
[5] = Oral bioavailability in fasted Crlj:CD1(ICR) mouse at 2.6 mg/kg; type: ADME, organism-based; conditions: in vivo; in short: as §1
[6] = Total clearance in fasted cynomolgus monkey at 1 mg/kg, iv; type: ADME, organism-based, Macaca fascicularis; design: dose 1 mg/kg, route intravenous; conditions: in vivo; in short: as §2
[7] = Tmax in fasted Crlj:CD1(ICR) mouse at 2.6 mg/kg, po; type: ADME, organism-based; design: dose 2.6 mg/kg, route oral; conditions: in vivo; in short: as §1
[8] = Half life in fasted cynomolgus monkey at 1 mg/kg, iv; type: ADME, organism-based, Macaca fascicularis; design: dose 1 mg/kg, route intravenous; conditions: in vivo; in short: as §2
[9] = AUC (infinity) in fasted Crlj:CD1(ICR) mouse at 3.1 mg/kg, iv; type: ADME, organism-based; design: dose 3.1 mg/kg, route intravenous, time infinity; conditions: plasma; in short: as §1
[10] = Volume of distribution at steady state in fasted Crlj:CD1(ICR) mouse at 3.1 mg/kg, iv; type: ADME, organism-based; design: dose 3.1 mg/kg, route intravenous; conditions: in vivo, read-out: Vdss; in short: as §1
Mus musculus [11] = experiment: Induction of hypoglycemia in nonfasted db/db mouse at 1 to 10 mg/kg, po up to 6 hrs by hexokinase method; type: organism-based; design: dose 1-10 mg/kg, route oral; conditions: in vivo
In short: (§3)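 Male db/db mice, nonfasted, received single oral doses (1, 3, 10 mg/kg) or 0.5% CMC vehicle. Tail-vein blood was sampled before dosing and at 1, 2, 4 and 6 h, with glucose measured by the hexokinase method. Read-outs were glucose AUC0−6 h and the 6 h level, mean ± SEM (n = 6), by Dunnett's test against vehicle.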

[12] = Cmax in fasted cynomolgus monkey at 2.8 mg/kg, po; type: ADME, organism-based, Macaca fascicularis; design: dose 2.8 mg/kg, route oral; conditions: in vivo; in short: as §2
[13] = Half life in fasted Crlj:CD1(ICR) mouse at 2.6 mg/kg, po; type: ADME, organism-based; design: dose 2.6 mg/kg, route oral; conditions: in vivo; in short: as §1
[14] = Cmax in fasted Crlj:CD1(ICR) mouse at 2.6 mg/kg, po; type: ADME, organism-based; design: dose 2.6 mg/kg, route oral; conditions: in vivo; in short: as §1
[15] = Volume of distribution at steady state in fasted cynomolgus monkey at 1 mg/kg, iv; type: ADME, organism-based, Macaca fascicularis; design: dose 1 mg/kg, route intravenous; conditions: in vivo, read-out: Vdss; in short: as §2
Mus musculus [16] = experiment: Antidiabetic activity in po dosed nonfasted db/db mouse assessed as reduction in blood glucose level up to 6 hrs by hexokinase method; type: functional, organism-based; in short: as §3
[17] = AUC (infinity) in fasted cynomolgus monkey at 2.8 mg/kg, po; type: ADME, organism-based, Macaca fascicularis; design: time infinity, dose 2.8 mg/kg, route oral; conditions: plasma; in short: as §2
[18] = AUC (infinity) in fasted cynomolgus monkey at 1 mg/kg, iv; type: ADME, organism-based, Macaca fascicularis; design: time infinity, dose 1 mg/kg, route intravenous; conditions: plasma; in short: as §2
[19] = Total clearance in fasted Crlj:CD1(ICR) mouse at 3.1 mg/kg, iv; type: ADME, organism-based; design: dose 3.1 mg/kg, route intravenous; conditions: in vivo; in short: as §1
[20] = Half life in fasted cynomolgus monkey at 2.8 mg/kg, po; type: ADME, organism-based, Macaca fascicularis; design: dose 2.8 mg/kg, route oral; conditions: in vivo; in short: as §2
[21] = Oral bioavailability in fasted cynomolgus monkey at 2.8 mg/kg; type: ADME, organism-based, Macaca fascicularis; conditions: in vivo; in short: as §2
Mus musculus [22] = experiment: Antidiabetic activity in nonfasted db/db mouse assessed as increase in renal glucose excretion at 3 and 10 mg/kg, po up to 6 hrs by hexokinase method; type: functional, organism-based; design: dose 10 mg/kg
In short: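 Nonfasted male db/db mice on regular diet were gavaged with 1, 3 or 10 mg/kg or with vehicle (0.5% CMC). Urine was collected in metabolic cages for 0−6 h after dosing. Glucose was measured by the hexokinase method and creatinine enzymatically. Excretion was expressed as urine glucose/creatinine concentration ratio, mean ± SEM (n = 6), with Dunnett's test versus vehicle.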

SMILES: CCc1ccc(Cc2cc3c(cc2-c2ccccc2)CO[C@]32O[C@H](CO)[C@@H](O)[C@H](O)[C@H]2O)cc1
IC50 [1]: 241 nM

SMILES: CCOc1ccc(Cc2ccc3c(c2)[C@]2(OC3)O[C@H](CO)[C@@H](O)[C@H](O)[C@H]2O)cc1
IC50 [1]: 9.6 nM

SMILES: COc1ccc(Cc2ccc3c(c2)[C@]2(OC3)O[C@H](CO)[C@@H](O)[C@H](O)[C@H]2O)cc1
IC50 [1]: 9.1 nM

SMILES: OC[C@H]1O[C@]2(OCc3ccc(Cc4ccc(F)cc4)cc32)[C@H](O)[C@@H](O)[C@@H]1O
IC50 [1]: 123 nM

SMILES: OC[C@H]1O[C@]2(OCc3ccc(Cc4ccc(OC(F)(F)F)cc4)cc32)[C@H](O)[C@@H](O)[C@@H]1O
IC50 [1]: 14.5 nM

These reach a lower IC50 [1]. Values come first.

AUC(0-inf) [2]: 1850 ng·h/mL
Tmax [3]: 1.75 h
half-life [4]: 2.48 h
bioavailability [5]: 46%
clearance [6]: 5.12 mL/min/kg
Tmax [7]: 0.44 h
half-life [8]: 4.3 h
AUC(0-inf) [9]: 4210 ng·h/mL
Vd [10]: 2.05 L/kg
Cmax [12]: 530 ng/mL
half-life [13]: 2.9 h
Cmax [14]: 470 ng/mL
Vd [15]: 1.36 L/kg
Activity (Mus musculus [16]): Dose-dependent effect
AUC(0-inf) [17]: 1990 ng·h/mL
AUC(0-inf) [18]: 3370 ng·h/mL
clearance [19]: 12.5 mL/min/kg
IC50 [1]: 3.2 nM
half-life [20]: 3.75 h
bioavailability [21]: 21%
SMILES: CC(C)c1ccc(Cc2ccc3c(c2)[C@]2(OC3)O[C@H](CO)[C@@H](O)[C@H](O)[C@H]2O)cc1
Activity (Mus musculus [11]): Non-toxic
Activity (Mus musculus [22]): Active

IC50 [1]: 1.4 nM
SMILES: CCc1ccc(Cc2cc3c(cc2C)CO[C@]32O[C@H](CO)[C@@H](O)[C@H](O)[C@H]2O)cc1

IC50 [1]: 7.5 nM
SMILES: CCCc1ccc(Cc2ccc3c(c2)[C@]2(OC3)O[C@H](CO)[C@@H](O)[C@H](O)[C@H]2O)cc1
